This is a sample that favours compounds with a hit; in the whole collection about 2% have one here.
STEP inh = inhibitors of human striatal-enriched phosphatase STEP; P54829; inhibition, % at 20 µM; recombinant STEP, OMFP fluorogenic substrate, fluorescence; 360,000 compounds, 0.25% hits;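 active = inhibition at 20 µM, scaled per plate between control wells, above about 37%, limit read from the data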;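 note: 0% = DMSO with enzyme and substrate and 100% = substrate only without enzyme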
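medium = Bis-Tris buffer pH 6.0, 2.5 mM DTT, 0.005% Tween 20 | test system = STEP (striatal-enriched tyrosine phosphatase) enzyme, cell-free | measure = normalized % inhibition | compound dosing = 20 µM, 1% DMSO | also added = 25 µM OMFP | schedule = reaction 20 min, ambient temperature | measured by = fluorescence read at 480 nm ex / 540 nm em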
DNMT1 inh = blocks human DNA methyltransferase DNMT1; P26358; DNMT1 molecular beacon, Hinp1I cleavage, fluorescence; inhibition (reported as % activation of signal), % at 10 µM; 360,000 compounds, 0.83% hits; AID 588458; in the data active = inhibition above about 50%
Rpn11 block = inhibitors of human proteasome Rpn11 | human 26S proteasome, Ub4-pepOG fluorescence polarization; 20S core pre-blocked with epoxomicin | inhibition, % at 20 µM | 360,000 compounds, 0.59% hits;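 active = inhibition at 20 µM, scaled to each plate's controls, above about 33%, limit read from the data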
LMPTP inh = blocks human LMPTP phosphatase. recombinant LMPTP-A, OMFP fluorogenic substrate, fluorescence intensity. P24666. inhibition, % at 20 µM. AID 651560. 360,000 compounds, 0.22% hits;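 active = compounds that cut the enzyme signal by at least half of the control window in the single-dose screen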;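 note: plate controls were DMSO wells with enzyme plus substrate for no effect and substrate without enzyme for full effect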
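material = LMPTP-A | quantity = 0.625 nM enzyme | reagent = OMFP substrate, 400 µM final | buffer or medium = Bis-Tris pH 6.0, DTT, detergent | detection = endpoint fluorescence intensity from OMFP dephosphorylation | dosing = single 20 µM dose | read-out basis = % inhibition relative to no-enzyme and uninhibited control wells | control set = no-enzyme and uninhibited controls | timing = 50 min at room temperature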
Scp-1 inhibitor = Scp-1 (human) phosphatase inhibition; Q9GZU7; Recombinant Scp1, phosphopeptide, malachite green phosphate absorbance; inhibition, % at 20 µM; 340,000 compounds, 0.88% hits; AID 493091;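 active = inhibition above about 50% at 20 µM, limit read from the data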;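 note: plate controls were DMSO wells with enzyme for no effect and wells lacking enzyme for full effect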
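Incubation: 45 min enzyme reaction at room temperature / System: truncated SCP-1 phosphatase (76-261aa) / Reagent: Phospho 17-mer peptide substrate / Buffer or medium: Acidic Tris acetate buffer with magnesium and detergent / Signal: absorbance at 630 nm / Doses: one concentration, 20 µM, with 1.0% DMSO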
Scp-1 conf = Scp-1 (human) inhibition, single-dose confirmed; shares compounds with Scp-1 inhibitor; recombinant SCP-1 catalytic domain, phosphate release, malachite green absorbance; inhibition, % at 20 µM; 2,500 compounds, 61% hits;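 note: plate controls were DMSO with enzyme for no effect and buffer wells lacking enzyme for full effect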
Scp-1 MG ctr = counter-screen for Scp-1 inhibitors: colorimetric interference; AID 540313; apparent inhibition (interference), % at 20 µM; 2,500 tested, under 10 active; Colorimetric interference counterscreen, malachite green absorbance 630 nm; shares compounds with Scp-1 inhibitor;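 note: compounds added after enzyme reaction finished so only phosphate colour detection is probed; plate controls were DMSO wells with completed Scp-1 reaction for no effect and substrate wells lacking enzyme for full effect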
Scp1 DSF = Scp-1 (human) binding by thermal shift | AID 540329 | thermal shift relative to vanadate control, % at 40 µM | 1,500 compounds, 25% hits | shares compounds with Scp-1 inhibitor | Recombinant SCP1, Sypro Orange thermal shift Tm;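 active = substances whose mean melting-temperature shift, as a percentage of the reference inhibitor's shift, reaches about 5.3%, limit read from the data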;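 note: 0% = Tm of DMSO wells and 100% = Tm with sodium orthovanadate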
* hit, by the source's call.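 Rule for the calls, unless noted: active = inhibition of at least 30% at 20 µM; inactive = the rest.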

C=CCC[C@@H](Cc1ccc(F)cc1)C(=O)OC[C@@H](NC(=O)[C@@H](CC=C)CC(=O)N[C@H](CO)Cc1ccccc1)C(C)(C)C was read as STEP inh -1.4, DNMT1 inh -11.1, Rpn11 block 2.7, LMPTP inh -0.1 and Scp-1 inhibitor -2.3.
COc1ccc(Cl)cc1-c1cc(C(=O)NC2CCCCC2)[nH]n1 was read as STEP inh -0.9, DNMT1 inh 0.2, Rpn11 block 6.3 and LMPTP inh 1.7.
For Cc1oc(/N=C/c2cccc3ccccc23)c(C#N)c1C the results were STEP inh 1.9, DNMT1 inh 40.9, Rpn11 block 9.7, LMPTP inh 0.6, Scp-1 inhibitor 65.3*, Scp-1 conf -11.1 and Scp-1 MG ctr -8.2.
CCc1cc(=O)oc2c(C)c(OC(C)C(=O)NCCCn3ccnc3)ccc12 (stereo unspecified) was read as STEP inh 0.3, DNMT1 inh -0.9, Rpn11 block -2.3, LMPTP inh 0.3 and Scp-1 inhibitor -0.3.
Screening CC1CCCC(C)N1c1nnc(NC(=O)Cn2c(=O)oc3ccccc32)s1 (stereo unspecified) returned STEP inh -0.1, DNMT1 inh 1.9, Rpn11 block 2.0, LMPTP inh 0.2, Scp-1 inhibitor 94.8*, Scp-1 conf 1.3 and Scp-1 MG ctr -9.3.
For O=C(Nc1cc(S(=O)(=O)Nc2ccc(Cl)cc2)ccc1O)c1ccc(S(=O)(=O)N2CCCCCC2)cc1 the results were STEP inh 6.3, DNMT1 inh -0.5, Rpn11 block -6.9, LMPTP inh 2.9, Scp-1 inhibitor 80.6*, Scp-1 conf 76.7*, Scp-1 MG ctr -15.1 and Scp1 DSF 9.9*.
C[C@@H]1CN([C@H](C)CO)S(=O)(=O)c2ccc(C#CC3CCCC3)cc2O[C@H]1CN(C)C(=O)Cc1ccccc1 was read as STEP inh 1.6, DNMT1 inh -7.0, Rpn11 block 4.8 and LMPTP inh 3.2.
`O=C(O)COc1ccccc1/C=C1\SC(=S)N(/N=C/c2ccccc2O)C1=O` gave STEP inh 0.7, DNMT1 inh -8.0, Rpn11 block 2.7, LMPTP inh 1.3, Scp-1 inhibitor 62.7*, Scp-1 conf 59.0*, Scp-1 MG ctr -13.1 and Scp1 DSF 8.2*.
C#CCOCCOCCOCCNc1nc(N2CCN(C(=O)CCCCCCCCCCNC(=O)[C@H](CO)n3cc(CCCSC)nn3)CC2)nc(N2CCN(C(=O)CCCCCCCCCCNC(=O)[C@H](CCCCN)n3cc(CCO)nn3)CC2)n1 was read as STEP inh 1.0, DNMT1 inh -39.8, Rpn11 block 5.4, LMPTP inh -1.8 and Scp-1 inhibitor 11.4.
For O=C(/C=C/c1cccc(Cl)c1)OCC(=O)c1ccc[nH]1 the results were STEP inh -2.6, DNMT1 inh 1.1, Rpn11 block 3.7 and LMPTP inh -1.1.
COc1ccc(Cl)cc1NC(=S)N1CC(C)OC(C)C1 (stereo unspecified) was read as STEP inh 0.3, DNMT1 inh 0.6, Rpn11 block 5.2, LMPTP inh -0.9 and Scp-1 inhibitor -2.0.
Screening Cc1ccc(NC(=O)CSCc2ccco2)cc1 returned STEP inh 2.2, DNMT1 inh 4.1, Rpn11 block 3.4, LMPTP inh -1.9 and Scp-1 inhibitor -3.7.
Screening O=C(COC(=O)Cc1cccc(C(F)(F)F)c1)NCc1ccco1 returned STEP inh 8.3, DNMT1 inh 91.9*, Rpn11 block -23.5, LMPTP inh 1.0, Scp-1 inhibitor 76.6*, Scp-1 conf 67.9*, Scp-1 MG ctr -8.4 and Scp1 DSF -0.1.
For CCCCCCn1c(-c2ccco2)nc2oc3cc(OC)ccc3c(=O)c2c1=O the results were STEP inh 0.8, DNMT1 inh 49.1, Rpn11 block 5.3, LMPTP inh 5.3, Scp-1 inhibitor 56.0*, Scp-1 conf 50.4*, Scp-1 MG ctr -4.9 and Scp1 DSF 0.2.
